{
  "source": "ChEMBL document CHEMBL3797089",
  "about": "“Morusin Induces TRAIL Sensitization by Regulating EGFR and DR5 in Human Glioblastoma Cells” (J Nat Prod, 2016)",
  "key": {"U-87 MG [1]": {"tested_on": "U-87 MG", "test": "Induction of DR5 expression in human U87MG cells at 25 uM after 24 hrs by FITC-conjugated flow cytometric analysis", "format": "functional, cell-based", "details": "U-87MG ATCC", "method_in_brief": "(§1)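 Cells given 25 μM morusin for 24 h, then stained on ice for 30 min with 0.5 μg/mL FITC-conjugated anti-DR4, anti-DR5 or isotype IgG in FACS buffer. Surface expression read by flow cytometry.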"}, "[2]": {"test": "Reduction of survivin mRNA expression in human U87MG cells at 25 uM by RT-qPCR analysis", "format": "functional, cell-based", "details": "U-87MG ATCC, TDE = time-dependent effect", "method_in_brief": "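U87MG cells were exposed to 25 μM morusin over a time course. Total RNA (1 μg) was reverse transcribed, and XIAP and survivin transcripts were measured by RT-qPCR against GAPDH. Results are mean ± SD from at least three independent experiments.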"}, "U373 MG [3]": {"tested_on": "U373 MG", "test": "Induction of DR5 expression in human U373MG cells at 25 uM by Western blot analysis", "format": "functional, cell-based", "details": "U-373MG ATCC, TDE = time-dependent effect", "method_in_brief": "(§2)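 Time course: U87MG and U373MG cells held at 25 μM morusin for the times indicated. Extracts immunoblotted (cIAP1 or DR5), with β-actin as loading control.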"}, "U-87 MG [4]": {"tested_on": "U-87 MG", "test": "Effect on DcR2 expression in human U87MG cells upto 25 uM after 24 hrs by Western blot analysis", "format": "functional, cell-based", "details": "U-87MG ATCC", "method_in_brief": "(§3)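 Cells exposed to a range of morusin concentrations for 24 h. Cell extracts immunoblotted for DR4, DR5, DcR1 and DcR2, with β-actin as internal control and HRP-conjugated secondary antibodies (1:5000).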"}, "[5]": {"test": "Reduction of PDGFR expression in human U373MG cells at 25 uM after 24 hrs by Western blot analysis", "format": "functional, cell-based", "details": "U-373MG ATCC", "method_in_brief": "(§4)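 LN18, U87MG, T98G, U251MG and U373MG glioblastoma cells were exposed to morusin for 24 h. Cells were maintained in DMEM, MEM or RPMI with 10% FBS at 37 °C and 5% CO2. Whole-cell lysates were Western blotted for receptor proteins, with β-actin as internal control.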"}, "U373 MG [6]": {"tested_on": "U373 MG", "test": "Effect on DcR1 expression in human U373MG cells upto 25 uM after 24 hrs by Western blot analysis", "format": "functional, cell-based", "details": "U-373MG ATCC", "method_in_brief": "as §3"}, "[7]": {"test": "Cytotoxicity against human U87MG cells assessed as reduction in cell viability after 24 hrs by MTT assay", "format": "functional, cell-based, U-87MG ATCC", "details": "U-87 MG", "method_in_brief": "(§5)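 Seeded 3–5 × 10^3 cells/well, treated the next day with a range of morusin (DMSO stock) for 24 h, 37 °C, 5% CO2. Then fresh medium with 1 mg/mL MTT for 2 h at 37 °C, lysis buffer overnight at 37 °C, OD 570 nm. Mean ± SD from at least three independent experiments in triplicate.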"}, "[8]": {"test": "Reduction of XIAP expression in human U373MG cells at 25 uM by Western blot analysis", "format": "functional, cell-based", "details": "U-373MG ATCC, TDE = time-dependent effect", "method_in_brief": "(§6)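 Time course: U87MG and U373MG cells were exposed to 25 μM morusin for the indicated times. Whole-cell extracts were Western blotted, with β-actin as internal control.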"}, "U373 MG [9]": {"tested_on": "U373 MG", "test": "Induction of DR5 expression in human U373MG cells at 25 uM after 24 hrs by FITC-conjugated flow cytometric analysis", "format": "functional, cell-based", "details": "U-373MG ATCC", "method_in_brief": "as §1"}, "U-251 [10]": {"tested_on": "U-251", "test": "Effect on DcR1 expression in human U251MG cells upto 25 uM after 24 hrs by Western blot analysis", "format": "functional, cell-based", "method_in_brief": "as §3"}, "[11]": {"test": "Reduction of PDGFR expression in human U251MG cells at 25 uM after 24 hrs by Western blot analysis", "format": "functional, cell-based", "details": "U-251", "method_in_brief": "as §4"}, "U-87 MG [12]": {"tested_on": "U-87 MG", "test": "Induction of apoptosis in human U87MG cells assessed as increase in cleaved caspase 9 levels at 2.5 uM after 24 hrs by Western blot analysis in presence of TRAIL", "format": "functional, cell-based", "details": "U-87MG ATCC", "method_in_brief": "(§7)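 U87MG and T98G given TRAIL 25 ng/mL plus morusin 2.5 μM together for 24 h; single-agent arms used TRAIL 50 ng/mL or morusin 5 μM. Lysates immunoblotted for cleaved caspase 3, 8, 9 and cleaved PARP, with β-actin as internal control.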"}, "[13]": {"test": "Cytotoxicity against human U373MG cells assessed as reduction in cell viability after 24 hrs by MTT assay", "format": "functional, cell-based, U-373MG ATCC", "details": "U373 MG", "method_in_brief": "as §5"}, "U-87 MG [14]": {"tested_on": "U-87 MG", "test": "Induction of DR5 expression in human U87MG cells after 24 hrs by Western blot analysis", "format": "functional, cell-based", "details": "U-87MG ATCC", "method_in_brief": "as §3"}, "U-251 [15]": {"tested_on": "U-251", "test": "Induction of DR5 expression in human U251MG cells after 24 hrs by Western blot analysis", "format": "functional, cell-based", "method_in_brief": "as §3"}, "[16]": {"test": "Reduction of PDGFR expression in human LN18 cells at 25 uM after 24 hrs by Western blot analysis", "format": "functional, cell-based", "details": "LN-18", "method_in_brief": "as §4"}, "[17]": {"test": "Cytotoxicity against human LN18 cells assessed as reduction in cell viability after 24 hrs by MTT assay", "format": "functional, cell-based", "details": "LN-18, 24 h", "method_in_brief": "as §5"}, "U-87 MG [18]": {"tested_on": "U-87 MG", "test": "Induction of apoptosis in human U87MG cells assessed as increase in cleaved caspase 3 levels at 2.5 uM after 24 hrs by Western blot analysis in presence of TRAIL", "format": "functional, cell-based", "details": "U-87MG ATCC", "method_in_brief": "as §7"}, "[19]": {"test": "Reduction of XIAP expression in human U373MG cells after 24 hrs by Western blot analysis", "format": "functional, cell-based", "details": "U-373MG ATCC", "method_in_brief": "(§8)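 U87MG (MEM) and U373MG (RPMI) cells were given graded morusin concentrations for 24 h. Whole-cell extracts were immunoblotted for anti-apoptotic proteins, with β-actin as loading control.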"}, "[20]": {"test": "Reduction of survivin expression in human U87MG cells at 25 uM by Western blot analysis", "format": "functional, cell-based", "details": "U-87MG ATCC, TDE = time-dependent effect", "method_in_brief": "as §6"}, "U373 MG [21]": {"tested_on": "U373 MG", "test": "Effect on cIAP1 expression in human U373MG cells at 25 uM after 3 to 18 hrs by Western blot analysis", "format": "functional, cell-based", "details": "U-373MG ATCC", "method_in_brief": "as §2"}, "U-87 MG [22]": {"tested_on": "U-87 MG", "test": "Induction of apoptosis in human U87MG cells assessed as increase in cleaved caspase 8 levels at 2.5 uM after 24 hrs by Western blot analysis in presence of TRAIL", "format": "functional, cell-based", "details": "U-87MG ATCC", "method_in_brief": "as §7"}, "[23]": {"test": "Reduction of survivin expression in human U373MG cells at 25 uM by Western blot analysis", "format": "functional, cell-based", "details": "U-373MG ATCC, TDE = time-dependent effect", "method_in_brief": "as §6"}, "[24]": {"test": "Reduction of survivin expression in human U373MG cells after 24 hrs by Western blot analysis", "format": "functional, cell-based", "details": "U-373MG ATCC", "method_in_brief": "as §8"}, "U373 MG [25]": {"tested_on": "U373 MG", "test": "Effect on cIAP1 expression in human U373MG cells at 12 to 25 uM after 24 hrs by Western blot analysis", "format": "functional, cell-based", "details": "U-373MG ATCC", "method_in_brief": "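U87MG and U373MG exposed to a range of morusin concentrations for 24 h. Whole-cell extracts immunoblotted for cIAP1, with β-actin as internal control.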"}, "LN-18": {"tested_on": "LN-18", "test": "Effect on DcR1 expression in human LN18 cells upto 25 uM after 24 hrs by Western blot analysis", "format": "functional, cell-based", "method_in_brief": "as §3"}, "[26]": {"test": "Reduction of XIAP expression in human U87MG cells after 24 hrs by Western blot analysis", "format": "functional, cell-based", "details": "U-87MG ATCC", "method_in_brief": "as §8"}, "[27]": {"target": "Epidermal growth factor receptor (Homo sapiens) (UniProt P00533)", "sequence (P00533 whole entry)": "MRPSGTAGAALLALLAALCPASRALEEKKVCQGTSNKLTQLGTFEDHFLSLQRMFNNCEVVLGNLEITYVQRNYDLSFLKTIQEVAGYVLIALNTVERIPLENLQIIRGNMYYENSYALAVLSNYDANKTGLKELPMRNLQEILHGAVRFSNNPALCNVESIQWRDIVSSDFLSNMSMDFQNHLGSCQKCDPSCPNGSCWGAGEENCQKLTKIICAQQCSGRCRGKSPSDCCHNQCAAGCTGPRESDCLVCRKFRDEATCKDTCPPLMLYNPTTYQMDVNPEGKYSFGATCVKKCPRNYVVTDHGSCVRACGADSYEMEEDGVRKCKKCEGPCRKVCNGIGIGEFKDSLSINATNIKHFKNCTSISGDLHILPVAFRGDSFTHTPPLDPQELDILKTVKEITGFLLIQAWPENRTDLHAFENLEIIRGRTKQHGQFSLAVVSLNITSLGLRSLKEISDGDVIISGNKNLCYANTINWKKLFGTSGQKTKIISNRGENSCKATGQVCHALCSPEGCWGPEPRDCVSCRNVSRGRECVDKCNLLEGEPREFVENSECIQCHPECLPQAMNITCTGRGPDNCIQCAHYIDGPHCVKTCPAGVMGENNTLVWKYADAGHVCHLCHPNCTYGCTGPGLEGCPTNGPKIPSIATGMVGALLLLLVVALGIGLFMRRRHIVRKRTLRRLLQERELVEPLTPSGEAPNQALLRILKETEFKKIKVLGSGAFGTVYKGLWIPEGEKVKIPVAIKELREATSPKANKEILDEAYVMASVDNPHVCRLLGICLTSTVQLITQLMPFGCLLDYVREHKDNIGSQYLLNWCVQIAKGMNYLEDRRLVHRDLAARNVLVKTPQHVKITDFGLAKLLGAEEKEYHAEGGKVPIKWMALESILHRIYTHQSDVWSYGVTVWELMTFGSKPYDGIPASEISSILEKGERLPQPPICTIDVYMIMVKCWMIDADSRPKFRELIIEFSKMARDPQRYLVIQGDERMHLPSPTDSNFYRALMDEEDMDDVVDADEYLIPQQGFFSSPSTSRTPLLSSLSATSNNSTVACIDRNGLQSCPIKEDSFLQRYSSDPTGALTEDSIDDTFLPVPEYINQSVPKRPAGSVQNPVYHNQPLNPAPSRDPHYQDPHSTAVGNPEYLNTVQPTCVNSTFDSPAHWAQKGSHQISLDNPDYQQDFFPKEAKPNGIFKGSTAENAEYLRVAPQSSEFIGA", "test": "Inhibition of EGFR phosphorylation in human U373MG cells measured up to 25 uM after 24 hrs by Western blot analysis", "format": "cell-based", "details": "U-373MG ATCC", "method_in_brief": "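U87MG and U373MG exposed to a range of morusin concentrations for 24 h. Whole-cell lysates immunoblotted for phosphorylated EGFR, with β-actin as internal control.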"}, "U-87 MG [28]": {"tested_on": "U-87 MG", "test": "Induction of DR5 expression in human U87MG cells at 25 uM by Western blot analysis", "format": "functional, cell-based", "details": "U-87MG ATCC, TDE = time-dependent effect", "method_in_brief": "as §2"}, "[29]": {"test": "Reduction of survivin mRNA expression in human U87MG cells after 24 hrs by RT-qPCR analysis", "format": "functional, cell-based", "details": "U-87MG ATCC", "method_in_brief": "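U87MG cells were treated with graded morusin for 24 h. Total RNA was extracted with TRI Reagent, and 1 μg was reverse transcribed. XIAP and survivin mRNA were quantified by RT-qPCR, normalized to GAPDH. Results are mean ± SD from at least three independent experiments; unpaired t-test.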"}},
  "note": "Activity calls are given as the source filed them. The calls are words filed in the database; no cut-off is given here.",
  "data": [
    {"smiles": "CC(C)=CCc1c(-c2ccc(O)cc2O)oc2c3c(cc(O)c2c1=O)OC(C)(C)C=C3", "note": "[MORUSIN]", "values": [
      {"measurement": "Activity", "setting": "U-87 MG [1]", "result": "Active"},
      {"measurement": "Activity", "setting": "[2]", "result": "tde"},
      {"measurement": "Activity", "setting": "U373 MG [3]", "result": "tde"},
      {"measurement": "Activity", "setting": "U-87 MG [4]", "result": "inactive"},
      {"measurement": "Activity", "setting": "[5]", "result": "Active"},
      {"measurement": "Activity", "setting": "U373 MG [6]", "result": "inactive"},
      {"measurement": "IC50", "setting": "[7]", "result": 24, "unit": "µM"},
      {"measurement": "inhibition", "setting": "[8]", "result": "tde"},
      {"measurement": "Activity", "setting": "U373 MG [9]", "result": "Active"},
      {"measurement": "Activity", "setting": "U-251 [10]", "result": "inactive"},
      {"measurement": "Activity", "setting": "[11]", "result": "Active"},
      {"measurement": "Activity", "setting": "U-87 MG [12]", "result": "Active"},
      {"measurement": "IC50", "setting": "[13]", "result": 24, "unit": "µM"},
      {"measurement": "Activity", "setting": "U-87 MG [14]", "result": "Dose-dependent effect"},
      {"measurement": "Activity", "setting": "U-251 [15]", "result": "Dose-dependent effect"},
      {"measurement": "Activity", "setting": "[16]", "result": "Active"},
      {"measurement": "IC50", "setting": "[17]", "result": 24, "unit": "µM"},
      {"measurement": "Activity", "setting": "U-87 MG [18]", "result": "Active"},
      {"measurement": "inhibition", "setting": "[19]", "result": "Dose-dependent effect"},
      {"measurement": "inhibition", "setting": "[20]", "result": "tde"},
      {"measurement": "Activity", "setting": "U373 MG [21]", "result": "inactive"},
      {"measurement": "Activity", "setting": "U-87 MG [22]", "result": "Active"},
      {"measurement": "inhibition", "setting": "[23]", "result": "tde"},
      {"measurement": "inhibition", "setting": "[24]", "result": "Dose-dependent effect"},
      {"measurement": "Activity", "setting": "U373 MG [25]", "result": "inactive"},
      {"measurement": "Activity", "setting": "LN-18", "result": "inactive"},
      {"measurement": "inhibition", "setting": "[26]", "result": "Dose-dependent effect"},
      {"measurement": "inhibition", "setting": "[27]", "result": "Active"},
      {"measurement": "Activity", "setting": "U-87 MG [28]", "result": "tde"},
      {"measurement": "Activity", "setting": "[29]", "result": "Dose-dependent effect"}
    ]}
  ]
}
